# From ChEMBL document CHEMBL3351463, “Methyl effect in azumamides provides insight into histone deacetylase inhibition by macrocycles” (J Med Chem, 2014)
# Activity calls are given as the source filed them. The rule behind the calls is not given here.
# Assays:
# Histone deacetylase 8 = biological target: T1, Histone deacetylase 8 (Homo sapiens, UniProt Q9BY41); test: Inhibition of human recombinant HDAC8 using [Ac-Leu-Gly-Lys(Ac)-AMC substrate incubated for 15 to 30 mins
# T1 sequence (Q9BY41 whole entry): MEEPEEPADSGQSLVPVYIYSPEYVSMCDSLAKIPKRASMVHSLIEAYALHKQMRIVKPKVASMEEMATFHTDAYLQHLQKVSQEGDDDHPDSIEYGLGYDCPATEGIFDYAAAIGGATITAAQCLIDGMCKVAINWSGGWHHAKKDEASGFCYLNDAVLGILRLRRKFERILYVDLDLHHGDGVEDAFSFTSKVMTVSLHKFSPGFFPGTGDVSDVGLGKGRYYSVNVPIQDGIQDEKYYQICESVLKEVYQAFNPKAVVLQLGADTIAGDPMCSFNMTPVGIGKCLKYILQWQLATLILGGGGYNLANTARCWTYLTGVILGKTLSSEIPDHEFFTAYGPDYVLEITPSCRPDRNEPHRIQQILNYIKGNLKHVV
# [1] = biological target: T2, Polyamine deacetylase HDAC10 (Homo sapiens, UniProt Q969S8); test: Inhibition of human recombinant HDAC10 using Ac-Arg-His-Lys(Ac)-Lys(Ac)-AMC substrate incubated for 15 to 30 mins
# T2 sequence (Q969S8 whole entry): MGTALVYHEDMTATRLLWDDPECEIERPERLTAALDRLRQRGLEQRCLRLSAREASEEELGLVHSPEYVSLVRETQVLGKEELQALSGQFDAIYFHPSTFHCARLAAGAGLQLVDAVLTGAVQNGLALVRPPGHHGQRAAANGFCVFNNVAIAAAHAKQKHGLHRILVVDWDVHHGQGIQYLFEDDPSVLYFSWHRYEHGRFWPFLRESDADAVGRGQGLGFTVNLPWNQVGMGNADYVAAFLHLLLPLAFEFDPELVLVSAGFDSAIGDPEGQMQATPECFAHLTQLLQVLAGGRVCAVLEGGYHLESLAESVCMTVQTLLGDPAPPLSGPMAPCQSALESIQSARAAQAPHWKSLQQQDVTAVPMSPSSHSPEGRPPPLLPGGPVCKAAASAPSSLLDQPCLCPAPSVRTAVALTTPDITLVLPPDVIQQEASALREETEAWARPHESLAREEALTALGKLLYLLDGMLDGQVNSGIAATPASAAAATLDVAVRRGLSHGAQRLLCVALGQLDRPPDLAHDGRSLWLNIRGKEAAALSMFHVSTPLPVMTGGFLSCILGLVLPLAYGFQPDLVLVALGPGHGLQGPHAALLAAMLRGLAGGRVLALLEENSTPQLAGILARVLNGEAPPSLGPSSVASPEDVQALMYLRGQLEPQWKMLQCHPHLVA
# Histone deacetylase 2 = Histone deacetylase 2 (Homo sapiens, UniProt Q92769); test: Inhibition of human recombinant HDAC2 using [Ac-Leu-Gly-Lys(Ac)-AMC substrate incubated for 15 to 30 mins
# Histone deacetylase 2, sequence (Q92769 whole entry): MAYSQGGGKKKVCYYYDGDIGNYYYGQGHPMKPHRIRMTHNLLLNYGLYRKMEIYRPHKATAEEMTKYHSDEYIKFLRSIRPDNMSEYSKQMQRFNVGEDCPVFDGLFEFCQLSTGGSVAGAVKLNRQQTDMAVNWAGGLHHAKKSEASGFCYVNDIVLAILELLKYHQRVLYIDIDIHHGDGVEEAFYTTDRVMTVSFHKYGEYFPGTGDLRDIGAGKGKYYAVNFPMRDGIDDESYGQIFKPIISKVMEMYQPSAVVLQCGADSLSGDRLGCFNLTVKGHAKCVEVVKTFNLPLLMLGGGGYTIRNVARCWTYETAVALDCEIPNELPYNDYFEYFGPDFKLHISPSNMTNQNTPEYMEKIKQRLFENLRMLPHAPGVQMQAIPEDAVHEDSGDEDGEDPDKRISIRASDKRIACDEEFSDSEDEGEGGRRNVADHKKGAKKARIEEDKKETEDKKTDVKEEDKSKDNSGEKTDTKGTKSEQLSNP
# Histone deacetylase 3 = Histone deacetylase 3 (Homo sapiens, UniProt O15379); test: Inhibition of human recombinant HDAC3 using [Ac-Leu-Gly-Lys(Ac)-AMC substrate incubated for 15 to 30 mins
# Histone deacetylase 3, sequence (O15379 whole entry): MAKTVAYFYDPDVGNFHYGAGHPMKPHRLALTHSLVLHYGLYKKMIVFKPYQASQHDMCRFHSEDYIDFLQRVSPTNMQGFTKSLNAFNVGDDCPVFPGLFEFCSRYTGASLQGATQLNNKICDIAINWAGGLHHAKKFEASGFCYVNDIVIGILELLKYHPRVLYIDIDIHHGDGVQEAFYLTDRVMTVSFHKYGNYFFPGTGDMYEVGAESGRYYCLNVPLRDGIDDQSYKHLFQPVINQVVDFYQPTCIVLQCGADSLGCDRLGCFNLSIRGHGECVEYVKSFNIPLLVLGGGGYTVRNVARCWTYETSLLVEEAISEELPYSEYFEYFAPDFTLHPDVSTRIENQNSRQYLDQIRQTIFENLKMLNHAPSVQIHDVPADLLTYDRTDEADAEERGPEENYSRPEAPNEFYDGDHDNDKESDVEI
# Histone deacetylase 11 = biological target: T3, Histone deacetylase 11 (Homo sapiens, UniProt Q96DB2); test: Inhibition of human recombinant HDAC11 using [Ac-Leu-Gly-Lys(Ac)-AMC substrate incubated for 15 to 30 mins
# T3 sequence (Q96DB2 whole entry): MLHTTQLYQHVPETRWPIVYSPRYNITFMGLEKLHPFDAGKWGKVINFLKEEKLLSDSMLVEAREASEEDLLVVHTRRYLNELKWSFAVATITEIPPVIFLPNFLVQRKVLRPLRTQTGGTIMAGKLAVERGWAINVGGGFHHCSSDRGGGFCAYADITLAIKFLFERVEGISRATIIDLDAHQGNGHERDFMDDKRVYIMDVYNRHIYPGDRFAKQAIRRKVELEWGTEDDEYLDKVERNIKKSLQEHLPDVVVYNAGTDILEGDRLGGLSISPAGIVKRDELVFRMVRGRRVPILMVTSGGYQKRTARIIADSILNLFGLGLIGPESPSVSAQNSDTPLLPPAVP
# EB-3 = test: Cytotoxic activity against human EB3 cells assessed as growth inhibition up to 25 uM after 3 days by MTT assay; format: functional, cell-based
# Summary of the method: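 EB-3 (EBV-infected human Burkitt's lymphoma) cells seeded at 2 × 10^4 per well in RPMI-1640 with 10% FCS and 1% penicillin/streptomycin, cultured overnight at 37 °C, 5% CO2, then given compound or DMSO vehicle. 2-fold dilution series from DMSO stocks; 3 days exposure. MTT added for 4 h, formazan dissolved in acidic 2-propanol, A570 minus 630 nm. Three experiments in duplicate.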
# Histone deacetylase 1 = Histone deacetylase 1 (Homo sapiens, UniProt Q13547); test: Inhibition of human recombinant HDAC1 using [Ac-Leu-Gly-Lys(Ac)-AMC substrate incubated for 15 to 30 mins
# Histone deacetylase 1, sequence (Q13547 whole entry): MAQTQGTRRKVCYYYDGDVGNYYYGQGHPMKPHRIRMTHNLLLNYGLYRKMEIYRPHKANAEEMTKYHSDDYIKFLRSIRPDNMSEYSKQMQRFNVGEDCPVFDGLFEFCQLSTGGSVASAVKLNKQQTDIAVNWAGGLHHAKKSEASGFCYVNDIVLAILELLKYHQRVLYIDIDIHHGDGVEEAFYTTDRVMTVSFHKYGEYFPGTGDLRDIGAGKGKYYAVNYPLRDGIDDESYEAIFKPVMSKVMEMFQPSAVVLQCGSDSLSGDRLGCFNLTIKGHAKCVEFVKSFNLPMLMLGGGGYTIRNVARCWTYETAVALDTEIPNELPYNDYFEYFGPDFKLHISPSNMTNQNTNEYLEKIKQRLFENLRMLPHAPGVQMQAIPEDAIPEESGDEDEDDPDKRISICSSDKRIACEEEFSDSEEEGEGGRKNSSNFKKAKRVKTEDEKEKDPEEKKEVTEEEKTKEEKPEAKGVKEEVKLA
# [2] = biological target: T4, Protein deacetylase HDAC6 (Homo sapiens, UniProt Q9UBN7); test: Inhibition of human recombinant HDAC6 using [Ac-Leu-Gly-Lys(Ac)-AMC substrate incubated for 15 to 30 mins
# T4 sequence (Q9UBN7 whole entry): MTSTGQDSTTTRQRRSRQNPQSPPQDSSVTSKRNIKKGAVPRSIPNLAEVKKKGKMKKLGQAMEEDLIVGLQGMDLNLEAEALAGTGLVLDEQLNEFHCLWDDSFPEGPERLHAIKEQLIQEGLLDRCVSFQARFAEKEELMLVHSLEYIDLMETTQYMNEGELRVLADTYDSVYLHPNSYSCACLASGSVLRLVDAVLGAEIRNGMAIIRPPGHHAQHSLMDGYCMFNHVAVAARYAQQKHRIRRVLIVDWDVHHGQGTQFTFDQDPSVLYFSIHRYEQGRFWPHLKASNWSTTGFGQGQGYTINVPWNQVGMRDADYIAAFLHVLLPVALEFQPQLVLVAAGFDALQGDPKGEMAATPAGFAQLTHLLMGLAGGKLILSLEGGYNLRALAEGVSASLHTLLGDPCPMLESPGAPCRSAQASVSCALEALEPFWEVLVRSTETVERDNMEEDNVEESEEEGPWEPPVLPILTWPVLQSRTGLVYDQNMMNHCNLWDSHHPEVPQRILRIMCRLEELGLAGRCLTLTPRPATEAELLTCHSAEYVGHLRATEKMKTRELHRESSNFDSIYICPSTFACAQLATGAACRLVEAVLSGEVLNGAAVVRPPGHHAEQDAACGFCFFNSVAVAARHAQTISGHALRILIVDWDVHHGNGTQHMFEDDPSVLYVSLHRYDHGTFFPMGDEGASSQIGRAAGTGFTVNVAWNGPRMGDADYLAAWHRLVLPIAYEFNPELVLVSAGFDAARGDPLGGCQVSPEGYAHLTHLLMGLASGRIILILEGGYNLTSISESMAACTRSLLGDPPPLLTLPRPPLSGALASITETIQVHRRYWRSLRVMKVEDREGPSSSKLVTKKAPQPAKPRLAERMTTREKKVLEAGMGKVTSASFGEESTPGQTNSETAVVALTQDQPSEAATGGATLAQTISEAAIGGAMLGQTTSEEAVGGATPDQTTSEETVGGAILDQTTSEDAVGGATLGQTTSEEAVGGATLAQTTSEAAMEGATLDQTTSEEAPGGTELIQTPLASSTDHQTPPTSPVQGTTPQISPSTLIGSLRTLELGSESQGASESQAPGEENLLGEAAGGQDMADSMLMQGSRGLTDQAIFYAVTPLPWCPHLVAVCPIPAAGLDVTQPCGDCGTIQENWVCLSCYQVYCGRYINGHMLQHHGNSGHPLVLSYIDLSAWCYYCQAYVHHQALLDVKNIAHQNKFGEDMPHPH
# [3] = biological target: T5, Protein deacetylase HDAC6 (Homo sapiens) (UniProt Q9UBN7); test: Inhibition of human recombinant HDAC6 at 20 uM using [Ac-Leu-Gly-Lys(Ac)-AMC substrate incubated for 15 to 30 mins
# T5 sequence (whole entry): T4 sequence (Q9UBN7 whole entry)
# Summary of the method: (§1)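 Recombinant human enzyme (HDAC6 2.4 ng/μL; HDAC8 0.2 ng/μL final) in pH 8.0 Tris buffer with BSA. Ac-Leu-Gly-Lys(Ac)-AMC substrate at 20 μM for HDAC6 and 200 μM for HDAC8. Incubated 30 min at 37 °C, then trypsin development 15–30 min at room temperature. Fluorescence read at ex 360/em 460 nm.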
# [4] = biological target: T6, Histone deacetylase 8 (Homo sapiens) (UniProt Q9BY41); test: Inhibition of human recombinant HDAC8 at 20 uM using [Ac-Leu-Gly-Lys(Ac)-AMC substrate incubated for 15 to 30 mins; summary of the method: as §1
# T6 sequence (whole entry): T1 sequence (Q9BY41 whole entry)
# [5] = Cytotoxic activity against human EB3 cells after 3 days by MTT assay; format: functional; details: EB-3, 72 h
# Summary of the method: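 EBV-infected human Burkitt's lymphoma EB-3 cells seeded at 2 × 10^4 cells/well in RPMI-1640 with 10% FCS and 1% penicillin/streptomycin, cultured overnight at 37 °C, 5% CO2. Compounds added as 2-fold dilution series from DMSO stocks, top final concentration 50 or 100 μM; DMSO vehicle control. After 3 days, MTT added for 4 h. Formazan dissolved in acidic 2-propanol, A570 read minus A630. Three experiments in duplicate.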
Compound,Ki (Histone deacetylase 8),Ki [1] [nM],Ki (Histone deacetylase 2) [nM],Ki (Histone deacetylase 3) [nM],Ki (Histone deacetylase 11) [nM],Ki (Histone deacetylase 1) [nM],Ki ([2]; read-out: Ki) [nM],Ki (Histone deacetylase 8; read-out: Ki) [nM],Ki [2],inhibition [3] [%],inhibition [4] [%],growth inhibition (GI) (EB-3),GI50 [5] [nM]
CC(C)[C@H]1NC(=O)C[C@@H](/C=C/CCCC(=O)O)NC(=O)[C@@H](Cc2ccc(O)cc2)NC(=O)[C@@H](C)NC1=O,Not Active,700,600,500,1300,700,2200,–,–,–,< 50,inactive,–
CC(C)[C@H]1NC(=O)[C@@H](C)[C@@H](C/C=C\CCC(=O)O)NC(=O)[C@@H](Cc2ccc(O)cc2)NC(=O)[C@@H](C)NC1=O,–,–,–,–,–,–,–,–,–,–,–,inactive,–
CC(C)[C@H]1NC(=O)[C@@H](C)[C@@H](C/C=C\CCC(=O)O)NC(=O)[C@@H](Cc2ccccc2)NC(=O)[C@@H](C)NC1=O,–,–,–,–,–,–,–,–,–,–,–,inactive,–
CC(C)[C@H]1NC(=O)[C@@H](C)[C@@H](C/C=C\CCC(N)=O)NC(=O)[C@@H](Cc2ccc(O)cc2)NC(=O)[C@@H](C)NC1=O,–,–,–,–,–,–,–,–,–,–,–,inactive,–
CCC(=O)CCCCC[C@@H]1NC(=O)[C@H]2CCCCN2C(=O)[C@H]([C@@H](C)CC)NC(=O)[C@H](Cc2cn(OC)c3ccccc23)NC1=O [APICIDIN],–,–,–,–,–,–,–,–,–,–,–,–,800
CC(C)[C@H]1NC(=O)C[C@@H](CCCCCC(=O)O)NC(=O)[C@@H](Cc2ccc(O)cc2)NC(=O)[C@@H](C)NC1=O,Not Active,300,300,200,1000,1000,3000,–,–,–,< 50,inactive,–
CC(C)[C@H]1NC(=O)C[C@@H](CCCCCC(=O)O)NC(=O)[C@@H](Cc2ccccc2)NC(=O)[C@@H](C)NC1=O,Not Active,1000,800,700,2000,900,–,–,Not Active,< 50,< 50,–,–

# Continued, in another order:
Ki (Histone deacetylase 8),Ki [1] [nM],Ki (Histone deacetylase 2) [nM],Ki (Histone deacetylase 3) [nM],Ki (Histone deacetylase 11) [nM],Ki (Histone deacetylase 1) [nM],Ki ([2]; read-out: Ki) [nM],Ki (Histone deacetylase 8; read-out: Ki) [nM],Ki [2],inhibition [3] [%],inhibition [4] [%],Compound,growth inhibition (GI) (EB-3),GI50 [5] [nM]
Not Active,300,300,300,800,300,6000,–,–,–,–,CC(C)[C@H]1NC(=O)C[C@@H](C/C=C\CCC(=O)O)NC(=O)[C@@H](Cc2ccc(O)cc2)NC(=O)[C@@H](C)NC1=O,inactive,–
–,230,300,500,900,200,–,4500,Not Active,–,–,CC(C)[C@H]1NC(=O)C[C@@H](C/C=C\CCC(=O)O)NC(=O)[C@@H](Cc2c[nH]c3ccccc23)NC(=O)[C@@H](C)NC1=O,inactive,–
–,170,300,500,300,900,1900,4300,–,–,–,CC(C)[C@H]1NC(=O)C[C@@H](CCCCCC(=O)O)NC(=O)[C@@H](Cc2c[nH]c3ccccc23)NC(=O)[C@@H](C)NC1=O,–,–
–,1600,1700,1400,3200,1200,–,6000,Not Active,< 50,–,CC(C)[C@H]1NC(=O)C[C@@H](/C=C/CCCC(=O)O)NC(=O)[C@@H](Cc2ccccc2)NC(=O)[C@@H](C)NC1=O,–,–
Not Active,700,900,800,1500,600,–,–,Not Active,< 50,< 50,CC(C)[C@H]1NC(=O)C[C@@H](C/C=C\CCC(=O)O)NC(=O)[C@@H](Cc2ccccc2)NC(=O)[C@@H](C)NC1=O,inactive,–
–,600,400,600,1100,500,3700,3000,–,–,–,CC(C)[C@H]1NC(=O)C[C@@H](/C=C/CCCC(=O)O)NC(=O)[C@@H](Cc2c[nH]c3ccccc23)NC(=O)[C@@H](C)NC1=O,–,–
